Experimental data published in ChEMBL document CHEMBL1153817, “New resorcinol-anandamide "hybrids" as potent cannabinoid receptor ligands endowed with antinociceptive activity in vivo” (J Med Chem, 2009).
The source made the active and inactive calls. No cut-off for these calls is given here.

Assays:
Cannabinoid receptor 1 [1] = target: T1, Cannabinoid receptor 1 (Homo sapiens, UniProt P21554); experiment: Displacement of [3H]CP-55940 form human CB1 receptor expressed in HEK cells at 10 uM; assay type: cell-based; settings: HEK293
T1 sequence (P21554 whole entry): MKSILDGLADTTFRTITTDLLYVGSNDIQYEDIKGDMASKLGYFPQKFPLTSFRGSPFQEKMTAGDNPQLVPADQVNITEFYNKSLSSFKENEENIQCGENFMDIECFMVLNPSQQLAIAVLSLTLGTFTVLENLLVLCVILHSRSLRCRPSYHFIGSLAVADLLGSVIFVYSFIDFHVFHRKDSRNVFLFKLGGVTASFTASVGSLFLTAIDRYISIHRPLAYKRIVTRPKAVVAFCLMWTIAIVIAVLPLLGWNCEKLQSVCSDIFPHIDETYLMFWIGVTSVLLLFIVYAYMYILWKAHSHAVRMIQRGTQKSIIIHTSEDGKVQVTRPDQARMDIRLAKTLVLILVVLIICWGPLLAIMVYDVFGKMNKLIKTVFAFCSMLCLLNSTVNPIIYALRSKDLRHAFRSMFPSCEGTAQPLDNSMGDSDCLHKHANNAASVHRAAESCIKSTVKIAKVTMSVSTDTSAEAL

Cannabinoid receptor 2 [2] = target: T2, Cannabinoid receptor 2 (Homo sapiens, UniProt P34972); experiment: Binding affinity to human recombinant CB2 receptor expressed in african green monkey COS cells by radioligand binding assay; assay type: cell-based
T2 sequence (P34972 whole entry): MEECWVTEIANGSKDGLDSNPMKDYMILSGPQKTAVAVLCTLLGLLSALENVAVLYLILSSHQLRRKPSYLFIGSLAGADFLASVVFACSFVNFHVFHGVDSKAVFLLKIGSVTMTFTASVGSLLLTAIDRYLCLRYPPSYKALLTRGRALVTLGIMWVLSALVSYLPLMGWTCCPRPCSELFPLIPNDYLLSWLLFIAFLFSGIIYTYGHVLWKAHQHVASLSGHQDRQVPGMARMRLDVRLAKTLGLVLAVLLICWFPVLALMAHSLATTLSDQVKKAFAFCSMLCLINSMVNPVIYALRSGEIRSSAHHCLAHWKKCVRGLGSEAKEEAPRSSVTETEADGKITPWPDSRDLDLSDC

Cannabinoid receptor 1 [3] = target: T1, Cannabinoid receptor 1; experiment: Binding affinity to human recombinant CB1 receptor expressed in african green monkey COS cells by radioligand binding assay; assay type: cell-based
COS = experiment: Selectivity index, ratio of Ki for human CB2 receptor to Ki for human CB1 receptor expressed in african green monkey COS cells; assay type: cell-based
In short: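 Ki at COS-expressed human CB1 and CB2 each from [3H]CP-55,940 displacement (0.14 nM for CB1), IC50 converted via Cheng-Prusoff, mean of 3 experiments; index taken as ratio of the two Ki values.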

Cannabinoid receptor 2 [4] = target: T2, Cannabinoid receptor 2; experiment: Displacement of [3H]CP-55940 form human CB2 receptor expressed in HEK cells at 10 uM; assay type: cell-based; settings: HEK293
Cannabinoid receptor 1 [5] = target: T3, Cannabinoid receptor 1 (Rattus norvegicus, UniProt P20272); experiment: Binding affinity to CB1 receptor in rat brain membrane; assay type: cell membranes
T3 sequence (P20272 whole entry): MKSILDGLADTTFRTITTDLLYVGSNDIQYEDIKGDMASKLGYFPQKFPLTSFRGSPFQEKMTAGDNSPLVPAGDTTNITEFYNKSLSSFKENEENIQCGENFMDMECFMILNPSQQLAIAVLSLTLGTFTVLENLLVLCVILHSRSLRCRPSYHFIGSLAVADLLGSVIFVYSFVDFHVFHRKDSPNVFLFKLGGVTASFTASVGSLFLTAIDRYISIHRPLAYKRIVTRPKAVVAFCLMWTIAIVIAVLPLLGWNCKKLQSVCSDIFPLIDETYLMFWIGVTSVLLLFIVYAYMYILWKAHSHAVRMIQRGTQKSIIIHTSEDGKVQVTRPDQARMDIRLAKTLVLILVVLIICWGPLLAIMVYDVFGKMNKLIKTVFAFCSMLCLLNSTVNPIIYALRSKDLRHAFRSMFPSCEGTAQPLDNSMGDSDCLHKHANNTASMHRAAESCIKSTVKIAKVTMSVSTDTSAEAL

Cannabinoid receptor 1 [6] = target: T3, Cannabinoid receptor 1; experiment: Binding affinity to CB1 receptor in rat spleen membrane; assay type: cell membranes
Cannabinoid receptor 2 [7] = target: T4, Cannabinoid receptor 2 (Rattus norvegicus, UniProt Q9QZN9); experiment: Binding affinity to CB2 receptor in rat spleen membrane; assay type: cell membranes
T4 sequence (Q9QZN9 whole entry): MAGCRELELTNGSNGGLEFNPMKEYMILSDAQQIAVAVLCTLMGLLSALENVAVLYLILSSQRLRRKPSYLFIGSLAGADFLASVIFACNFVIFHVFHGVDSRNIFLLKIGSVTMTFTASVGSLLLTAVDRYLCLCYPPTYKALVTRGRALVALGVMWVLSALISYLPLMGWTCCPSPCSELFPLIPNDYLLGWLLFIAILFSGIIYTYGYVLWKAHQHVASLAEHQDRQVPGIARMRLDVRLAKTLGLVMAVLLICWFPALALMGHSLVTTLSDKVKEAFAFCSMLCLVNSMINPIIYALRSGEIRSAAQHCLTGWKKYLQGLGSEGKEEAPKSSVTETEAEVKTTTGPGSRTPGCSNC

Cannabinoid receptor 2 [8] = target: T4, Cannabinoid receptor 2; experiment: Binding affinity to CB2 receptor in rat brain membrane; assay type: cell membranes
Mus musculus [9] = experiment: Antinociceptive activity against formalin-induced paw pain in mouse at 1 mg/kg, ip pretreated 15 mins before formalin challenge assessed after 30 to 45 mins in presence of CB1 receptor-antagonist rimonabant; assay type: functional, organism-based; parameters: dose 1 mg/kg
In short: (§1)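 Formalin (1.25% in saline, 30 µL) injected into dorsal hind paw; mice randomised, n = 8-10 per group, one treatment each. Test drug given ip in 10% DMSO/saline 15 min pre-formalin; rimonabant or AM630 (1 mg/kg ip) given 5 min before test drug. Lifting, licking, shaking, flinching timed per 5 min over 60 min; one-way ANOVA with Bonferroni.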

Mus musculus [10] = experiment: Antinociceptive activity against formalin-induced paw pain in mouse at 1 mg/kg, ip pretreated 15 mins before formalin challenge assessed after 30 to 45 mins; assay type: functional, organism-based; parameters: dose 1 mg/kg; in short: as §1
Mus musculus [11] = experiment: Antinociceptive activity against formalin-induced paw pain in mouse at 1 mg/kg, ip pretreated 15 mins before formalin challenge assessed after 30 to 45 mins in presence of CB2 receptor-antagonist AM630; assay type: functional, organism-based; parameters: dose 1 mg/kg; in short: as §1

| SMILES | Activity (Cannabinoid receptor 1 [1]) [%] | Ki (Cannabinoid receptor 2 [2]; read-out: Ki) [nM] | Ki (Cannabinoid receptor 1 [3]; read-out: Ki) [nM] | Ratio Ki (COS) [nM] | Activity (Cannabinoid receptor 2 [4]) [%] | IC50 (Cannabinoid receptor 1 [5]) [nM] | IC50 (Cannabinoid receptor 1 [6]) [nM] | Ki (Cannabinoid receptor 2 [2]; cos) | Ki (Cannabinoid receptor 2 [2]; read-out: pKi (converted)) [nM] | IC50 (Cannabinoid receptor 2 [7]) [nM] | Ki (Cannabinoid receptor 1 [3]; cos) | Ki (Cannabinoid receptor 1 [3]; read-out: pKi (converted)) [nM] | IC50 (Cannabinoid receptor 2 [8]) [nM] | Activity (Mus musculus [9]) | Activity (Mus musculus [10]) | Activity (Mus musculus [11]) |
| --- | --- | --- | --- | --- | --- | --- | --- | --- | --- | --- | --- | --- | --- | --- | --- | --- |
| CC(C)CCOc1cc(O)cc(OCCCCCCCCCCC(=O)NC2CC2)c1 | > 50 | 130 | 220 | 1700 | > 50 | – | – | – | – | – | – | – | – | – | – | – |
| CCCCCCC(C)(C)c1cc(O)cc(OCCCCCCCC(=O)NCCO)c1 | > 50 | 160 | 56 | 400 | > 50 | – | – | – | – | – | – | – | – | – | – | – |
| CCCCCCC(C)(C)c1cc(O)cc(OCCCCCCCCCCC(=O)NCCc2ccc(O)c(O)c2)c1 | > 50 | 5000 | 3400 | 700 | > 50 | – | – | – | – | – | – | – | – | – | – | – |
| CCCCCc1cc(O)cc(OCCCCCCCCCCC(=O)NC2CC2)c1 | – | – | – | 400 | – | – | – | – | – | – | – | – | – | – | – | – |
| CCCCCCC(C)(C)c1cc(O)cc(OCCCCCCCCCCC(=O)NC2CC2)c1 | > 50 | 7.9 | 21 | 2700 | > 50 | – | – | – | – | – | – | – | – | – | – | – |
| CCCCCCC(C)(C)c1cc(O)cc(OCCCCCCCC(=O)NCC2CC2)c1 | > 50 | 34 | 100 | 2900 | > 50 | – | – | – | – | – | – | – | – | – | – | – |
| CCCCCCCOc1cc(O)cc(OCCCCCCCCCCC(=O)NC2CC2)c1 | > 50 | 210 | 2220 | 10600 | > 50 | – | – | – | – | – | – | – | – | – | – | – |
| O=C(CCCCCCCCCCOc1cc(O)cc(O)c1)NCCO | > 50 | – | – | – | > 50 | > 10000 | > 10000 | Not Active | 10000 | > 10000 | Not Active | 10000 | > 10000 | – | – | – |
| CC(C)CCOc1cc(O)cc(OCCCCCCCCCCC(=O)NCC2CC2)c1 | > 50 | 200 | 2300 | 11500 | > 50 | – | – | – | – | – | – | – | – | – | – | – |
| CCCCCCC(C)(C)c1cc(O)cc(OCCCCCCCCCCC(=O)NCC2CC2)c1 | > 50 | 35 | 1000 | 28600 | > 50 | – | – | – | – | – | – | – | – | – | – | – |
| CCCCCCC(C)(C)c1cc(O)cc(OCCCCCCCCCCCC(=O)NCCO)c1 | > 50 | 80 | 820 | 10300 | > 50 | – | – | – | – | – | – | – | – | – | – | – |
| CCCCCCC(C)(C)c1cc(O)cc(OCCCCCCCC(=O)NC2CC2)c1 | > 50 | 7.9 | 5.6 | 700 | > 50 | – | – | – | – | – | – | – | – | inactive | Active | inactive |
| CCCCCCC(C)(C)c1cc(O)cc(OCCCCCCCCCCC(=O)NCCO)c1 | > 50 | 30 | 310 | 10300 | > 50 | – | – | – | – | – | – | – | – | – | – | – |
| O=C(CCCCCCCCCCOc1cc(O)cc(O)c1)NCC1CC1 | > 50 | – | – | – | > 50 | > 10000 | > 10000 | Not Active | 10000 | > 10000 | Not Active | 10000 | > 10000 | – | – | – |
| CCCCOc1cc(O)cc(OCCCCCCCCCCC(=O)NCCO)c1 | > 50 | 1620 | 2410 | 1500 | > 50 | – | – | – | – | – | – | – | – | – | – | – |
| O=C(CCCCCCCCCCOc1cc(O)cc(O)c1)NC1CC1 | > 50 | – | – | – | > 50 | > 10000 | > 10000 | Not Active | 10000 | > 10000 | Not Active | 10000 | > 10000 | – | – | – |
| CCCCCCCOc1cc(O)cc(OCCCCCCCCCCC(=O)NCCO)c1 | > 50 | 2420 | 3070 | 1300 | > 50 | – | – | – | – | – | – | – | – | – | – | – |
| CCCCCCC(C)(C)c1cc(O)cc(OCCCCCCCCCCC(=O)NCc2ccc(O)c(OC)c2)c1 | > 50 | 510 | 2820 | 5500 | > 50 | – | – | – | – | – | – | – | – | – | – | – |
| CC(C)CCOc1cc(O)cc(OCCCCCCCCCCC(=O)NCCO)c1 | > 50 | 570 | 2880 | 5100 | > 50 | – | – | – | – | – | – | – | – | – | – | – |
| CCCCOc1cc(O)cc(OCCCCCCCCCCC(=O)NC2CC2)c1 | > 50 | 120 | 280 | 2300 | > 50 | – | – | – | – | – | – | – | – | – | – | – |
| CCCCCCC(C)(C)c1cc(O)cc(OCCCCCCCCCCCC(=O)NCC2CC2)c1 | > 50 | 600 | 5400 | 9000 | > 50 | – | – | – | – | – | – | – | – | – | – | – |
| CCCCCCC(C)(C)c1cc(O)cc(OCCCCCCCCCCCC(=O)NC2CC2)c1 | > 50 | 20 | 170 | 8500 | > 50 | – | – | – | – | – | – | – | – | – | – | – |
